Data taken from the EternaBench riboswitch data.

Test system: MS2 coat protein
Assay: apparent Kd, MS2 coat protein; higher = weaker binding; RNA-MaP array; FMN 200 µM where present
In short: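 Apparent Kd: the median of filtered binding-curve fits from single clusters. Designs were transcribed on Illumina sequencing-chip clusters by stalled E. coli RNA polymerase and titrated with SNAP-549-labelled MS2 coat protein from 0.7 or 1.5 nM, doubling to 3 µM, in 100 mM Tris-HCl pH 7.5, 80 mM KCl, 4 mM MgCl2, BSA, DTT, yeast tRNA and Tween-20. Each series ran without and then with constant ligand, and green signal was normalised to red-channel RNA signal and control-cluster median Fmax.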

[1] = designed as: OFF switch for flavin mononucleotide, no ligand
[2] = ligand present: flavin mononucleotide, designed as: OFF switch for flavin mononucleotide
[3] = designed as: ON switch for flavin mononucleotide, no ligand
[4] = ligand present: flavin mononucleotide, designed as: ON switch for flavin mononucleotide

Sequence	apparent Kd [1] [µM]	apparent Kd [2] [µM]	apparent Kd [3] [µM]	apparent Kd [4] [µM]
UAUAAGAACGAAGGAUAUGGUUACAUGAGGAUCACCCAUGUAUGUAUAUUGAUCUAGUAUUAUAACCAGAAGGUCGAGAGUAUA	0.0161	0.0271		
AGCUACGUUUCGUAGCAGUGUCAUCGAGAAGGCCUUAUAACAUGAGGAUCACCCAUGUUAACAUGGGAGGAUAUCGAUGAUACA			0.0105	0.00534
CUACCUUAUGAGAAGGCGAUCAUGAAACAUGAUCGAGGAUAUCAUGUAAACAUGAGGAUCACCCAUGUAUGGGUAUUAUGGUAU			0.0915	0.0254
CGUACUCAAGUGAGGAUAUUGUCUCGGAUACGAAACAAGAAGGCACAUGAGGAUCACCCAUGUAGAGAGUACGA	0.0162	0.0143		
AUUUACAAGUAAGGAUAUCGGGUAUAGUUAACUCGAGAAGGUACAUGAGGAUCACCCAUGUAGUAGAUACAUAGAACUGUUUUG	0.0136	0.0127		
UCUCAUAUGCAGGAUAUCCAUGGCGGGCGGAGAGGAGAAGGGCAUACAUGAGGAUCACCCAUGUGUCCCGUGGG	0.0272	0.0412		
AGUAAGAUGCAGAAGGUGUCAGCGAGAGCUGCGACAUGAGGAUCACCCAUGUACACGUGAGUGUACAAGGAUAUGCAUCUUACA			1.09	0.431
AUCAGCUCGUCAGGAUAUACGUCCCUGCGUCAGCAGUGUGGUAAGAUCACAUGAGGAUCACCCAUGUAGAAGGGACGAGCUGAU	0.0229	0.312		
GAUUGACAAGGAUAUACAUGAGGAUCACCCAUGUGCUUCAGCUAGGAGACUAGCAUUGGUAGAAGGUGUUAAUC	0.0203	0.0684		
CGAAGUAGCACAGGAUAUCAUACAUGAGGAUCACCCAUGUCAAGAAACAAAUGAGAAGGGUGCAGACGGUGUUGGAGCUGUUGC			0.192	0.0266
CGGACAAUGCCCGAGACAUGAGGAUCACCCAUGUUAGCAGCACAGGAUAUCAUGUUUUGUAAAGGUGAGAAGGGUGAUUGCAUC			0.102	0.0682
AGUAUACAUGAGGAUCACCCAUGUCUGUAACGGACAGGAUAUGCGUUGCAUCACUGUAAUGCAGAAGGGUCCUGUA			0.296	0.0452
ACAUGAGGAUCACCCAUGUGAUGAUCUCCCAUGUUAUAUUUCAGAAGGCUCGCGUGUUUGAUGAGAGAGGAUAUGGAAUAUACG	0.325	0.272		
UUUUAUUAGUAAGGAUAUACUAGCGAUUAGCUUGUAGAAGGUACAGUCUUAUGUAUAGCAUGUUAACAUGAGGAUCACCCAUGU			0.0209	0.014
AGUUGGCGAGGAUAUACAUGAGGAUCACCCAUGUGAAAUAGAAUAGUGAGGAAGAAAAGUAGAAGGCGCUGACA	0.0587	0.323		
GUAGUUGUGUGGUUGAGGAUAGGGCAGGAUAUACAUGAGGAUCACCCAUGUGAAGCGGGAAGGAGGUAGAAGGGCCAACGUCAU	0.0137	0.0109		
GGAUCUUGGGUCAGGAUAUGCUGAUAGUUAUGUCAGCAGAAGGGACAUGAGGAUCACCCAUGUGCUCGGUUUUG	0.0111	0.0197		
GUCACGAAUGUAGGAUAUCGAGUGGAAUACACUCGAGAAGGACAUGAGGAUCACCCAUGUACUAUGAAAGAUAAUAAACGUGAC	0.0149	0.0195		
ACAUGUAAUGCAGGAUAUUUUACACAUGAGGAUCACCCAUGUGACCAGAGGAAUUGCUAUGAGUAAAAGAAGGGUAUGUACAUG	0.0723	0.0864		
GGUCGUCACAUUAACAUGAGGAUCACCCAUGUCAAAUAACAUGAGGAUAUGCAUCCUAAUUGGAUGCAGAAGGCAUGGACGACC			0.00672	0.00539
GGAAAACAUGAGGAUCACCCAUGUGAGGAUAUCGAUGUCCAAAGAGAGGUGCGGGACUCGAGAAGGCACUUGGA	0.0459	0.0502		
AAAAAGGCAGGAUAUACGAGUCAAAGAAAAGACAAAAGGAGACAUGAGGAUCACCCAUGUAGAAGGGCCAAAAA	0.0267	0.0877		
UCAUUUAAUACAGGAUAUGUUAGUAUACAGUAGAUUGGUUAUAACAUAAUAACAGAAGGGUAGAACAUGAGGAUCACCCAUGUA			0.086	0.0646
